Env fusion inh: HIV envelope-mediated fusion inhibition; HeLa-JRFL Env/CEM21 cell fusion, luciferase; inhibition, % at 12.3 µM; AID 651610; 1.1% of 360,000 active;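 active = mean replicate inhibition score of at least 50 and every replicate individually at or above 50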;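 also: 0% = plate neutral controls and 100% = maraviroc near 300 nM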
rRNA inh HTS: inhibitors of bacterial rRNA selective over humanized ribosomes; E. coli WT GFP vs humanized-ribosome RFP mutants, fluorescence, 24 h; stronger effect = lower value; DMSO median 0, no signal -100; GFP signal change (wild-type ribosome), % (no concentration beside the values); 1.6% of 350,000 active; AID 720706;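 active = significant combined selectivity score with lowered wild-type GFP, culture density cut under 30%, mutant RFP and density less affected; inactive = any of these conditions unmet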
DENV2 CPE rescue: inhibitors of DENV2 cytopathic effect. CPE inhibition, % at 9.99 µM. AID 651640. 1.7% of 350,000 active. DENV2-infected cells, cytopathic effect rescue, plate reader; in the data active = CPE inhibition above about 20%, passing the limit was not always enough; tested in BHK-21 cells;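 also: 0% = median of neutral control wells and 100% = median of positive control wells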
FN deposition inh: fibronectin deposition inhibition; AH1F fibroblasts, Alexa488-fibronectin deposition fluorescence, overnight; inhibition, % at 12.6 µM; 0.086% of 350,000 active; AID 743247;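 active = mean inhibition across replicates of 30% or more, regardless of how many single replicates reach that level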;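 also: positive control wells lacked labelled fibronectin entirely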
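Material: AH1F fibroblast monolayer depositing Alexa488-labelled fibronectin into matrix | Input: 10000 AH1F cells/well | Medium: DMEM plus 2% serum, read in PBS | Reagent: Alexa488-fibronectin, 24 nM final in well | Compound dosing: One dose per compound, pinned | Schedule: 1 h adhesion, overnight exposure | Measured by: Fluorescence at 485 nm excitation, 525 nm emission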
PglD DTNB: inhibitors of Campylobacter jejuni PglD acetyltransferase. 0.098% of 360,000 active. purified PglD enzyme, DTNB colorimetric CoA detection. inhibition, % at 12.5 µM; in the data active = inhibition above about 16%, passing the limit was not always enough
PGC1a acetyl inh: modulators of PGC1a acetylation; U2OS PGC1a acetylation, AlphaScreen anti-acetyl-lysine; with virally co-expressed GCN5 acetyltransferase; 0.17% of 350,000 active; inhibition, % at 15.6 µM;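 active = every replicate shows inhibition of at least 40%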;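 also: 0% = neutral control wells and 100% = positive control wells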
An asterisk follows results filed as active; u = inconclusive; x = no result given; [ ] = dose if it differs, or a comment. The list is not random: actives were taken first. Their share in the collection is about 3.5%.

SMILES	Env fusion inh	rRNA inh HTS	DENV2 CPE rescue	FN deposition inh	PglD DTNB	PGC1a acetyl inh
Cc1ccc(C(=O)c2nc(C(=O)NCCO)nc3ccccc23)cc1	6	-12	-4	6	-6	-3
CCCC(=O)Nc1ccc2nn(-c3ccc(OC)cc3)nc2c1	-69	-3	26*	2	-4	-6
COCC(=O)N1CC(=O)N2[C@H](CO)[C@H](c3ccc(C#CC4CCCC4)cc3)[C@@H]2C1	x	7	-2	-4	x	-4
CCC(=O)N[C@H]1C=C[C@@H](CC(=O)NCCN2CCCCC2)O[C@H]1CO	-12[16.7 µM]	1	19	-6	0	-8
C[C@@H]1CCCCO[C@H](CN(C)S(=O)(=O)c2cn(C)cn2)[C@@H](C)CN([C@H](C)CO)C(=O)c2cc(NS(=O)(=O)c3cccs3)ccc2O1	4[16.7 µM]	0	-4	x	-3	4
O=C1Nc2ccccc2/C1=N\N=C\C1=C(N2CCOCC2)C(=C\c2ccccc2)/CC1	64*	x	x	3	2	-13
Cc1ccccc1CSc1ccc(-c2ccc3c(c2)OCO3)nn1	x	-9	52*	8	2	-2
O=C(c1cnn(C(=O)c2ccco2)c1)c1cc(F)ccc1O	x	5	4	-4	x	2
Cc1ccccc1/C=C1\C(=O)Nc2ccc(F)cc21	-23	-5	-1	-6	-4	-8
Cc1ccc(S(=O)(=O)NCCNc2ccc([N+](=O)[O-])cc2)cc1	0	-27*	-1	x	-6	x
O=C(O)C1CCCN(S(=O)(=O)c2ccc(F)cc2)C1 (stereo not given)	x	x	x	x	10	2
O=C(C[C@H]1C[C@@H]2c3cc(NS(=O)(=O)c4ccc(F)cc4)ccc3O[C@@H]2[C@@H](CO)O1)NCc1ccc(-c2ccccc2)cc1	71*[16.7 µM]	-6	-5	3	2	-1
COc1ccc(S(=O)(=O)N(C)C[C@H]2Oc3c(NC(=O)Nc4ccc(C(F)(F)F)cc4)cccc3C(=O)N([C@@H](C)CO)C[C@H]2C)cc1	108*[16.7 µM]	2	-5	-5	-3	4
CCOc1ccc2nc(N/C(N)=N/C(=S)Nc3ccc(C)c(C)c3)nc(C)c2c1	x	5	108*	7	x	x
O=C(C[C@H]1C[C@H]2c3cc(NC(=O)NC4CCCC4)ccc3O[C@H]2[C@@H](CO)O1)NC1CCCCC1	84*[16.7 µM]	1	8	-4	2	30
CO[C@H]1CN(C)C(=O)c2ccc(NC(=O)Nc3cccc(F)c3)cc2OC[C@@H](C)N(C(C)=O)C[C@H]1C	65*[16.7 µM]	-5	u	-4	2	15
COc1ccc(CN(C)C[C@H]2Oc3ccc(NS(=O)(=O)c4c(C)noc4C)cc3C(=O)N([C@@H](C)CO)C[C@@H]2C)cc1	14[16.7 µM]	1	25*	x	0	1
CN(C)CC#Cc1cccc(-c2nc(C(=O)N[C@@H]3CCN(Cc4ccccc4)C3)cc3c2[C@H](CCO)N(S(=O)C(C)(C)C)C3)c1 (stereo not given in full)	x	x	48*	x	x	-20
COc1ccc(S(=O)(=O)N2CC(=O)Nc3ccccc32)cc1Cl	0	-33*	-3	-4	0	11
Cc1cc(C(F)(F)F)n(-c2nc(C(=O)NNS(=O)(=O)c3ccccc3)cs2)n1	-68	x	x	4	0	42
O=C(COC(=O)c1ccc([N+](=O)[O-])o1)Nc1ccc(N2CCOCC2)cc1	-7	8	-2	1	7	x
COc1cccc(NC(=O)Nc2cccc(C(=O)O)c2)c1	71*	11	0	10	x	-10
CCNC(=O)C[C@@H]1CC[C@@H]2[C@H](COC[C@@H](O)CN2C(=O)Nc2ccc(Cl)c(Cl)c2)O1	x	-59	3	-6	0	9
COc1ccc(OC)c(NC(=O)COC(=O)c2c3c(nc4ccccc24)CCCC3)c1	x	-28*	0	x	3	-26
Cc1ccc(C(=O)OCC(=O)Nc2ccccc2C(F)(F)F)cc1S(=O)(=O)N1CCCCC1	0	-2	101*	-3	-4	-2
CCCN1[C@@H]2c3ccc(-c4ccccc4F)c(=O)n3C[C@@H]2[C@@H](CO)[C@@H]1C(=O)NCC	x	3	-14	x	-5	26
